# Laboratory results: ChEMBL document CHEMBL2401679, “Synthesis and on-target antibacterial activity of novel 3-elongated arylalkoxybenzamide derivatives as inhibitors of the bacterial cell division protein FtsZ” (2013)
# Activity calls are given as the source filed them. The calls are words filed in the database; no cut-off is given here.
# How the values were obtained:
# [1] = system: Bacillus subtilis; assay: Inhibition of cell division in penicillin-susceptible Bacillus subtilis ATCC 9372 assessed as lowest concentration required to filamentation after 5 hrs by phase-contrast light microscopy analysis; format: functional
# In short: (§1)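 Cell morphology of B. subtilis ATCC9372 or S. aureus ATCC25923 was examined by phase-contrast light microscopy. The value recorded is the lowest compound concentration at which B. subtilis filamentation or S. aureus ballooning appeared. This is taken as on-target cell division inhibition.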
# [2] = system: Staphylococcus aureus; assay: Antibacterial activity against penicillin-resistant Staphylococcus aureus clinical isolate after 24 hrs by broth microdilution method; format: functional
# In short: (§2)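 MIC by standard broth microdilution following NCCLS recommendations. S. aureus ATCC29213 is a […] strain. The S. aureus PR strain is a penicillin-resistant clinical isolate that has not been characterized. The MIC was taken as the in vitro antibacterial activity value.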
# [3] = system: Streptococcus pneumoniae; assay: Antibacterial activity against penicillin-susceptible Streptococcus pneumoniae ATCC 49619 after 24 hrs by broth microdilution method; format: functional; conditions: ATCC 49619, 24 h
# In short: (§3)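 MIC by broth microdilution following the NCCLS standard method. Test strains were penicillin-susceptible: B. subtilis ATCC9372, S. aureus ATCC25923, S. pneumoniae ATCC49619 and Streptococcus pyogenes PS.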
# [4] = system: Staphylococcus aureus; assay: Antibacterial activity against penicillin-susceptible Staphylococcus aureus ATCC 25923 after 24 hrs by broth microdilution method; format: functional; conditions: ATCC 25923, 24 h; in short: as §3
# [5] = system: Staphylococcus aureus; assay: Antibacterial activity against […] Staphylococcus aureus ATCC 29213 after 24 hrs by broth microdilution method; format: functional; conditions: ATCC 29213, 24 h; in short: as §2
# [6] = system: Staphylococcus aureus; assay: Inhibition of cell division in penicillin-susceptible Staphylococcus aureus ATCC 25923 assessed as lowest concentration required to ballooning after 5 hrs by phase-contrast light microscopy analysis; format: functional; in short: as §1
# [7] = system: Bacillus subtilis; assay: Antibacterial activity against penicillin-susceptible Bacillus subtilis ATCC 9372 after 24 hrs by broth microdilution method; format: functional; conditions: ATCC 9372, 24 h; in short: as §3
# [8] = system: Streptococcus pyogenes; assay: Antibacterial activity against penicillin-susceptible Streptococcus pyogenes after 24 hrs by broth microdilution method; format: functional; in short: as §3
# [9] = system: Staphylococcus aureus; assay: Inhibition of cell division in penicillin-susceptible Staphylococcus aureus ATCC 25923 at 2048 to 4096 ug/ml after 5 hrs by phase-contrast light microscopy analysis; format: functional, organism-based
Compound,INH [1],MIC [2],MIC [3],MIC [4],MIC [5],INH [6],MIC [7],MIC [8],inhibition [9]
NC(=O)c1cccc(OCCCOc2ccc(Cl)cc2)c1,4 µg/mL,> 128 µg/mL,> 128 µg/mL,1020 µg/mL,> 128 µg/mL,512 µg/mL,16 µg/mL,> 128 µg/mL,–
NC(=O)c1cccc(OCCCSc2nc3ccccc3[nH]2)c1,4 µg/mL,> 128 µg/mL,> 128 µg/mL,1020 µg/mL,> 128 µg/mL,512 µg/mL,16 µg/mL,> 128 µg/mL,–
NC(=O)c1cccc(OCCCCCCBr)c1,16 µg/mL,64 µg/mL,> 128 µg/mL,64 µg/mL,64 µg/mL,64 µg/mL,32 µg/mL,> 128 µg/mL,–
NC(=O)c1cccc(OCCCCOc2ccccc2)c1,32 µg/mL,> 128 µg/mL,128 µg/mL,1020 µg/mL,> 128 µg/mL,512 µg/mL,64 µg/mL,> 128 µg/mL,–
NC(=O)c1cccc(OCCSc2nc3ccccc3s2)c1,16 µg/mL,> 128 µg/mL,> 128 µg/mL,2050 µg/mL,> 128 µg/mL,1024 µg/mL,32 µg/mL,> 128 µg/mL,–
NC(=O)c1cccc(OCCCn2cncn2)c1,16 µg/mL,> 128 µg/mL,> 128 µg/mL,2050 µg/mL,> 128 µg/mL,1024 µg/mL,32 µg/mL,> 128 µg/mL,–
NC(=O)c1cccc(OCCCOc2ccc([N+](=O)[O-])cc2)c1,4 µg/mL,> 128 µg/mL,> 128 µg/mL,1020 µg/mL,> 128 µg/mL,512 µg/mL,4 µg/mL,> 128 µg/mL,–
NC(=O)c1cccc(OCCCCOc2ccc([N+](=O)[O-])cc2)c1,32 µg/mL,> 128 µg/mL,> 128 µg/mL,1020 µg/mL,> 128 µg/mL,512 µg/mL,32 µg/mL,> 128 µg/mL,–
COc1ccc(OCCCOc2cccc(C(N)=O)c2)cc1,1024 µg/mL,> 128 µg/mL,> 128 µg/mL,1020 µg/mL,> 128 µg/mL,512 µg/mL,1020 µg/mL,> 128 µg/mL,–
NC(=O)c1cccc(O)c1,4096 µg/mL,4100 µg/mL,> 128 µg/mL,4100 µg/mL,4100 µg/mL,4096 µg/mL,512 µg/mL,> 128 µg/mL,–
NC(=O)c1cccc(OCCCCSc2nc3ccccc3s2)c1,128 µg/mL,> 128 µg/mL,> 128 µg/mL,1020 µg/mL,> 128 µg/mL,512 µg/mL,128 µg/mL,> 128 µg/mL,–
NC(=O)c1cccc(OCCCOc2ccccc2)c1,8 µg/mL,> 128 µg/mL,> 128 µg/mL,1020 µg/mL,> 128 µg/mL,1024 µg/mL,32 µg/mL,> 128 µg/mL,–
NC(=O)c1cccc(OCCCCOc2ccc(Cl)cc2)c1,0.25 µg/mL,> 128 µg/mL,> 128 µg/mL,1020 µg/mL,> 128 µg/mL,256 µg/mL,0.5 µg/mL,> 128 µg/mL,–
CCOCCCCCOc1cccc(C(N)=O)c1,64 µg/mL,64 µg/mL,> 128 µg/mL,64 µg/mL,64 µg/mL,128 µg/mL,64 µg/mL,> 128 µg/mL,–
NC(=O)c1cccc(OCCCCCBr)c1,32 µg/mL,32 µg/mL,> 128 µg/mL,32 µg/mL,16 µg/mL,64 µg/mL,64 µg/mL,> 128 µg/mL,–
NC(=O)c1cccc(OCCCCCCl)c1,32 µg/mL,32 µg/mL,> 128 µg/mL,32 µg/mL,32 µg/mL,32 µg/mL,64 µg/mL,> 128 µg/mL,–
NC(=O)c1cccc(OCCCCl)c1,64 µg/mL,64 µg/mL,> 128 µg/mL,64 µg/mL,64 µg/mL,64 µg/mL,128 µg/mL,> 128 µg/mL,–
NC(=O)c1cccc(OCCBr)c1,64 µg/mL,128 µg/mL,> 128 µg/mL,64 µg/mL,128 µg/mL,16 µg/mL,128 µg/mL,> 128 µg/mL,–
CCCOCCCCCOc1cccc(C(N)=O)c1,8 µg/mL,32 µg/mL,> 128 µg/mL,16 µg/mL,32 µg/mL,32 µg/mL,32 µg/mL,> 128 µg/mL,–
NC(=O)c1cccc(OCCCCn2ccnc2)c1,128 µg/mL,> 128 µg/mL,> 128 µg/mL,256 µg/mL,> 128 µg/mL,128 µg/mL,128 µg/mL,> 128 µg/mL,–
NC(=O)c1cccc(OCCCSc2nc3ccccc3s2)c1,512 µg/mL,> 128 µg/mL,> 128 µg/mL,512 µg/mL,> 128 µg/mL,256 µg/mL,512 µg/mL,> 128 µg/mL,–
COc1cccc(C(N)=O)c1,512 µg/mL,4100 µg/mL,> 128 µg/mL,2050 µg/mL,2050 µg/mL,–,4100 µg/mL,> 128 µg/mL,inactive
COc1ccc(OCCCCOc2cccc(C(N)=O)c2)cc1,32 µg/mL,> 128 µg/mL,> 128 µg/mL,4100 µg/mL,> 128 µg/mL,–,1020 µg/mL,> 128 µg/mL,inactive
NC(=O)c1cccc(OCCCBr)c1,128 µg/mL,128 µg/mL,> 128 µg/mL,64 µg/mL,64 µg/mL,32 µg/mL,128 µg/mL,> 128 µg/mL,–
